Data: publication PMC10278071 (ACS Chemical Biology, 2023)
Where two headings read alike, the source gives them in different places.

Key:
[1] = test system: human DNMT1; settings: read-out: IC50 human DNMT1; cited from earlier work
[2] = test system: DNMT3A; settings: read-out: IC50 DNMT3A; cited from earlier work
[3] = test system: C4–2 cells; assay: C4–2 cell growth with harmine and bicalutamide; assay type: cell-based, human; settings: bicalutamide 10 μM, harmine 7 μM, alone or combined, after 6–8 days
[4] = biological target: T1, DNMT3B-3L complex (Homo sapiens, UniProt Q9UBC3); assay: Inhibition kinetics assay; assay type: biochemical; settings: for mode of inhibition versus SAM (Lineweaver–Burk): constant Vmax, increased Km upon inhibitor binding
[5] = test system: DNMT3B; settings: read-out: IC50 DNMT3B; cited from earlier work
[6] = test system: DNMT3A; settings: read-out: IC50 DNMT3A; cited from earlier work; remark: listed apart in the source
[7] = test system: DNMT1; settings: cited from earlier work
[8] = biological target: T1, DNMT3B-3L complex; assay: Intrinsic tryptophan fluorescence spectroscopy titration; assay type: binding
Method in brief: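 His-tagged DNMT3B (571–853) and DNMT3L (179–379), co-lysed from E. coli Rosetta2(DE3)pLysS and tag-cleaved, 1 μM complex. Titrated with test compound 0–80 μM at 25 °C. Excitation 280 nm, emission 300–450 nm, slit 5 nm. Buffer titrations subtracted as background. Intensity change fitted by nonlinear one-site specific binding. Three independent experiments.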

[9] = biological target: DNMT3B-3L (Homo sapiens, UniProt Q9UBC3); assay: Isothermal titration calorimetry; assay type: binding
Method in brief: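 Purified DNMT3B-3L complex at 0.02 mM in 20 mM Tris-HCl pH 8.0, 100 mM NaCl, 0.2 mM TCEP. Titrated with 7 μL injections of 0.52 mM test compound. Ligand-into-buffer heat subtracted. Independent binding model fitted to give n, Kd, ΔH and ΔS. Triplicate.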

[10] = test system: C4–2 cells; assay: Western blot of caspase-3 and Bcl-2 after harmine treatment; assay type: cell-based, human; settings: 50 and 100 μM harmine, 24 h, serum-free
[11] = test system: C4–2 cells; assay: Annexin V and PI staining flow cytometry apoptosis assay; assay type: cell-based, human; settings: 24 h
Method in brief: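 C4–2 cells starved 24 h, then exposed 24 h in serum-free medium to test compound at 0, 50 or 100 μM. Cells washed twice in ice-cold PBS and resuspended at 2 × 10^6 cells/mL in binding buffer (10 mM HEPES pH 7.4, 150 mM NaCl, 2.5 mM CaCl2). Stained with APC-annexin V plus PI, then analysed by flow cytometry with compensation for spectral overlap.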

[12] = test system: DU145 cells; assay: Quantitative real-time PCR of hypermethylated genes; assay type: cell-based, human; settings: DU145, 10 μM, 16 h, normalized to 18S rRNA
Method in brief: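 DU145 cells (RPMI 1640, 10% FBS) treated with test compound at 0 or 10 μM for 16 h. Total RNA extracted with TRIzol and DNase-treated; 5 μg reverse-transcribed. SYBR Green qPCR with two-step cycling. Expression normalized to 18S rRNA, reported as fold change versus untreated cells. Student's t-test between groups.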

[13] = test system: murine DNMT3a; settings: read-out: IC50 murine DNMT3a; library screening; cited from earlier work
[14] = test system: DYRK1A; settings: read-out: IC50 DYRK1A; cited from earlier work
[15] = biological target: acetylcholine esterase (AChE); settings: read-out: IC50 AChE; cited from earlier work
[16] = test system: Cdk1/cyclin B; settings: read-out: IC50 Cdk1/cyclin B; cited from earlier work
[17] = test system: Cdk2/cyclin A; settings: read-out: IC50 Cdk2/cyclin A; cited from earlier work
[18] = test system: Cdk5/p25; settings: read-out: IC50 Cdk5/p25; cited from earlier work

Nc1ncnc2c1ncn2[C@@H]1O[C@H](C[C@@H](N)CC[C@H](N)C(=O)O)[C@@H](O)[C@H]1O [sinefungin]
IC50 [2]: 1.8 µM

CC(O)(CS(=O)(=O)c1ccc(F)cc1)C(=O)Nc1ccc(C#N)c(C(F)(F)F)c1 (stereo not drawn) [bicalutamide]
reduction of number of viable cells / cell proliferation [3]: 17%

Oc1ccc(/C=C/c2cc(O)cc(O)c2)cc1 [resveratrol]
Ki [4]: 23.6 ± 4.17 µM
mode of inhibition versus SAM (Lineweaver–Burk) [4]: competitive inhibitors
IC50 [5]: 65 µM
IC50 [6]: 105 µM
inhibitory activity on DNMT1 [7]: no inhibitory activity

COc1ccc2c(c1)[nH]c1c(C)nccc12 [harmine]
mode of inhibition versus SAM (Lineweaver–Burk) [4]: competitive inhibitors
Kd [8]: 3.48 ± 1.95 µM
Kd [9]: 3.35 ± 0.3 µM
Bcl-2 protein levels [10]: decreased Bcl-2 protein levels
levels of cleaved caspase-3 [10]: increased the levels of cleaved caspase-3
cell apoptosis (Annexin V and PI staining) ([11]; 0, 50, 100 μM harmine): induced cell apoptosis
mRNA levels of DNMT3A and DNMT3B genes [12]: did not result in significant changes
reduction of number of viable cells / cell proliferation [3]: 40%
IC50 [13]: 2.3 µM
IC50 [15]: 9.05 µM
IC50 [16]: 17 µM
IC50 [17]: 33 µM
IC50 [18]: 20 µM
